Consider 1 molecule from ChEMBL document CHEMBL1221219, “Selective blockade of 2-arachidonoylglycerol hydrolysis produces cannabinoid behavioral effects” (Nat Chem Biol, 2009).

For assay [1], the target named is T1, Diacylglycerol lipase-alpha (Homo sapiens) (UniProt Q9Y4D2).
T1 sequence (whole entry): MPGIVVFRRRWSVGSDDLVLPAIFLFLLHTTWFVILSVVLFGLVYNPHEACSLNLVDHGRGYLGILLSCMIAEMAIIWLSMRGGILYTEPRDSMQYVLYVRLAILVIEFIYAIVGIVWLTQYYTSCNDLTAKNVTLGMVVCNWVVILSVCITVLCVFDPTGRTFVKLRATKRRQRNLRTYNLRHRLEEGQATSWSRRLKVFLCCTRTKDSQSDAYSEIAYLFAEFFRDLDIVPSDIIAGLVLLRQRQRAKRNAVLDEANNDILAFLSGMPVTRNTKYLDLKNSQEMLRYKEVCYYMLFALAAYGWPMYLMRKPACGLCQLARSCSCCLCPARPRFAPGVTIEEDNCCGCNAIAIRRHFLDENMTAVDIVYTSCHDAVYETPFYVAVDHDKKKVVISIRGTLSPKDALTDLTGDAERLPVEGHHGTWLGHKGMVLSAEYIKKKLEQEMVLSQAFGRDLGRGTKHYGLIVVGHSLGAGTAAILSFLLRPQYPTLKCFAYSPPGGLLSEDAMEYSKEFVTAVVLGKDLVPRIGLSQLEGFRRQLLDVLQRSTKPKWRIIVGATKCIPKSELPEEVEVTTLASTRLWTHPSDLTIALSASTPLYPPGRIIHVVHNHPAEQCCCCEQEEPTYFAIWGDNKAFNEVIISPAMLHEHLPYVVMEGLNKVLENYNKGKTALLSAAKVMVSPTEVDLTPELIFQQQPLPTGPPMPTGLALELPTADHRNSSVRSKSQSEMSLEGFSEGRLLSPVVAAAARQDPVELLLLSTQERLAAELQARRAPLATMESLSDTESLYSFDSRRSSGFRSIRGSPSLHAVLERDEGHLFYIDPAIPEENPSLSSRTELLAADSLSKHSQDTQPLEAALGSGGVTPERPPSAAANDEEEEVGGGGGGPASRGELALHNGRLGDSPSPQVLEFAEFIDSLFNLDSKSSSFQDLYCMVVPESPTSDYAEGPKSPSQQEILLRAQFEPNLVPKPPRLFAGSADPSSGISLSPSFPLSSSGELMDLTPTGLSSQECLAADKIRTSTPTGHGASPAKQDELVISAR
The assay is described as follows: Inhibition of recombinant DAGLalpha expressed in HEK293 cells assessed as hydrolysis of 1-stearoyl-2-arachidonoyl-glycerol to 2-AG at 10 uM after 30 mins by LC-MS method. It is filed as cell-based.

The subject of assay [2] is Mus musculus. The assay is described as follows: Inhibition of ABHD3 in C57B1/6J mouse brain membrane at 16 mg/kg, ip after 4 hrs by competitive activity-based protein profiling-MudPIT method. Set-up: dose 16 mg/kg. Type of assay: functional, organism-based. An outline of the steps:
(§1)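 Mice were dosed 16 mg kg^-1 i.p. or vehicle and killed at 4 h. Brain membrane proteomes were labelled with FP-biotin, avidin-enriched, trypsin-digested on bead, analysed by multidimensional LC-MS and identified by SEQUEST.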

Assay [3] relates to Mus musculus. The assay is described as follows: Inhibition of TPP2 in C57B1/6J mouse brain membrane at 16 mg/kg, ip after 4 hrs by competitive activity-based protein profiling-MudPIT method. Type of assay: functional, organism-based. Set-up: dose 16 mg/kg. An outline of the steps: (§2)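 After i.p. dosing in 4:1 PEG300:Tween80, male C57Bl/6J mice were killed at 4 h. Brain membrane proteomes from treated and vehicle mice were labelled with FP-biotin. Labelled proteins were enriched on avidin, digested on-bead with trypsin and analysed by multidimensional LC-MS. Proteins were identified by SEQUEST, and dosed samples were compared with vehicle.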

Assay [4] has as its system Mus musculus. The assay is described as follows: Inhibition of AChE in C57B1/6J mouse brain membrane at 16 mg/kg, ip after 4 hrs by competitive activity-based protein profiling-MudPIT method. Type of assay: functional, organism-based. Set-up: dose 16 mg/kg. An outline of the steps:
as §1

The subject of assay [5] is Mus musculus. The assay is described as follows: Inhibition of ACOT2 in C57B1/6J mouse brain membrane at 16 mg/kg, ip after 4 hrs by competitive activity-based protein profiling-MudPIT method. It is filed as functional, organism-based. Set-up: dose 16 mg/kg. An outline of the steps: as §1
Assay [6] relates to Mus musculus. The assay is described as follows: Inhibition of DPP8 in C57B1/6J mouse brain membrane at 16 mg/kg, ip after 4 hrs by competitive activity-based protein profiling-MudPIT method. Type of assay: functional, organism-based. On the set-up: dose 16 mg/kg. The essentials:
as §1

The subject of assay [7] is Mus musculus. The assay is described as follows: Inhibition of CES31 in C57B1/6J mouse brain membrane at 16 mg/kg, ip after 4 hrs by competitive activity-based protein profiling-MudPIT method. On the set-up: dose 16 mg/kg. It is filed as functional, organism-based. The essentials:
as §1

In assay [8] the test system is Mus musculus. The assay is described as follows: Inhibition of CG167 in C57B1/6J mouse brain membrane at 16 mg/kg, ip after 4 hrs by competitive activity-based protein profiling-MudPIT method. It is filed as functional, organism-based. Set-up: dose 16 mg/kg. An outline of the steps:
as §1

In assay [9] the test system is Mus musculus. The assay is described as follows: Inhibition of PRCP in C57B1/6J mouse brain membrane at 16 mg/kg, ip after 4 hrs by competitive activity-based protein profiling-MudPIT method. It is filed as functional, organism-based. On the set-up: dose 16 mg/kg. The essentials: as §2
Assay [10] deals with Mus musculus. The assay is described as follows: Change in anandamide level in C57B1/6J mouse brain at 16 mg/kg, ip by LC-MS. On the set-up: dose 16 mg/kg. Type of assay: functional, organism-based. The essentials:
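Mice received 16 mg kg^-1 i.p. in 4:1 PEG300:Tween80 and were killed at 0.5, 1, 2, 4, 8 and 24 h. Brain lipids, including N-acylethanolamines, MAGs, free fatty acids and arachidonic acid, were measured by LC-MS.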

Assay [11] relates to Mus musculus. The assay is described as follows: Induction of hypothermia in CB1 receptor deficient C57B1/6J mouse at 16 mg/kg, ip. It is filed as functional, organism-based. Set-up: dose 16 mg/kg. An outline of the steps: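 Male C57Bl/6J mice, 6-8 weeks, 20-26 g, given 16 mg kg^-1 i.p. in 4:1 v/v PEG300:Tween80 at 4 μl g^-1; vehicle controls received PEG300:Tween80 alone. Cannabinoid effects were scored in the tetrad test.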

For assay [12], the target named is T2, Monoglyceride lipase (Mus musculus) (UniProt O35678).
T2 sequence (whole entry): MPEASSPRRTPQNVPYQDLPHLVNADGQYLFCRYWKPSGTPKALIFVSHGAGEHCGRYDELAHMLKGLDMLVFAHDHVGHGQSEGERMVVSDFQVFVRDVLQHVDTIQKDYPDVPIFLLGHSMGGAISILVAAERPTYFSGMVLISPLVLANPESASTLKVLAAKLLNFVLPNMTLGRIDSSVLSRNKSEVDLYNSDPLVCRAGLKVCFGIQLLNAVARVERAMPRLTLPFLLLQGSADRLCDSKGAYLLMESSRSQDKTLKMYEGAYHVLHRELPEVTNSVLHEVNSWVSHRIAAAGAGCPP
The note with it: C57B1/6J, Brain, Membrane, 50 nM.

Molecules are shown by their SMILES. Active and inactive are the calls of the source. The rule behind the calls is not given here.

`O=C(Oc1ccc([N+](=O)[O-])cc1)N1CCC(C(O)(c2ccc3c(c2)OCO3)c2ccc3c(c2)OCO3)CC1`: the inhibition entry (in assay [1]; with Mus musculus [2]; in the assay with Mus musculus [3]; with Mus musculus [4]; in the assay with Mus musculus [5]; in the assay with Mus musculus [6]) was “inactive” each time. Further, the inhibition result with Mus musculus [7], in the assay with Mus musculus [8] and in the assay with Mus musculus [9] was “inactive” each time. Also, the outcome in the assay with Mus musculus [10] and in the assay with Mus musculus [11] was inactive. Further, in assay [12], the inhibition entry was “Active”.
